Species: Rattus norvegicus
Assay: Toxicity in CCI rat pain model assessed as side effects
Assay type: organism-based
Conditions: in vivo
Summary of the method: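 Rats with unilateral sciatic chronic constriction injury received a single intrathecal bolus via an implanted cannula 14 days after surgery, with morphine and vehicle as comparators. Compound-related behavioural observations were recorded alongside von Frey paw-withdrawal testing. Three animals per analogue.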

CC(C)C[C@@H]1NC(=O)[C@H](CCCCN)NC(=O)[C@H](Cc2ccc(O)cc2)NC(=O)CNC(=O)[C@@H]2CSSC[C@H](NC1=O)C(=O)N[C@@H](Cc1cnc[nH]1)C(=O)N1CC[C@H](O)[C@H]1C(=O)N[C@H](C(=O)O)CSSC[C@H](NC(=O)[C@@H](NC(=O)CNC(=O)[C@@H](N)CC(N)=O)C(C)C)C(=O)N2
Activity: Toxic

Source: ChEMBL document CHEMBL1154792, “chi-Conopeptide pharmacophore development: toward a novel class of norepinephrine transporter inhibitor (Xen2174) for pain” (J Med Chem, 2009)
